These results are taken from ChEMBL document CHEMBL1141255, “Trijugin-type limonoids from the leaves of Cipadessa cinerascens” (2007).

Molecules are shown by their SMILES.

For one assay, the system named is A549. Kind of assay: Cytotoxicity against human A549 cells by MTT assay. Conditions: read-out: ED50 (the source's name). In kind it is functional. The method, boiled down: (§1)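 In vitro growth inhibition of A549 (human lung adenocarcinoma) and K562 (human […] leukemia) tumour cells. Potency is reported as ED50, the 50% effective dose of clonal inhibition, in µg/mL.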
On the technique in general: Formazan colour is commonly taken as a measure of viable cells.

A further assay deals with K562. Nature of the assay: Cytotoxicity against human K562 cells by MTT assay. In kind it is functional. Conditions: read-out: ED50 (the source's name). The essentials:
as §1

`C=C1[C@@H]2C[C@@]3(C)[C@H](c4ccoc4)OC(=O)C[C@]13O[C@H]1C[C@@H](OC(C)=O)C(C)(C)[C@H](CC(=O)OC)[C@@]1(C)C2=O` [CIPATRIJUGIN A]: the EC50 with A549 and in the assay with K562 was greater than 5 µg/mL throughout.

For `C=C1[C@H]2C(=O)[C@@]3(C)[C@H](C[C@@H](OC(C)=O)C(C)(C)[C@@H]3CC(=O)OC)O[C@@]13CC(=O)O[C@@H](c1ccoc1)[C@]3(C)[C@H]2OC(C)=O` [CIPATRIJUGIN D], the EC50 in the assay on A549 and in the assay with K562 was greater than 5 µg/mL each time.

For the compound `C=C1[C@]2(OC(C)=O)C[C@@]3(C)[C@H](c4ccoc4)OC(=O)C[C@]13O[C@H]1C[C@@H](OC(C)=O)C(C)(C)[C@H](CC(=O)OC)[C@@]1(C)C2=O` [CIPATRIJUGIN C], the EC50 with A549 and in the assay on K562 was greater than 5 µg/mL in each case.

For the compound `COC(=O)C[C@H]1C(C)(C)[C@H](OC(C)=O)[C@H](OC(C)=O)[C@@H]2O[C@]34CC(=O)O[C@@H](c5ccoc5)[C@]3(C)[C@@H](OC(C)=O)[C@@H](C(=O)[C@@H]4C)[C@@]21C` [CIPADESIN A], the EC50 in the assay on A549 and in the assay on K562 was greater than 5 µg/mL in each case.

Regarding `COc1cccc2c1C(=O)c1c(O)c3c(c(O)c1C2=O)C[C@@](O)(C(=O)CO)C[C@@H]3O[C@H]1C[C@H](N)[C@H](O)[C@H](C)O1` [DOXORUBICIN], the EC50 in the assay on A549 and in the assay on K562 was 59.5 nM each time.

`C=C1[C@]2(O)C[C@@]3(C)[C@H](c4ccoc4)OC(=O)C[C@]13O[C@H]1C[C@@H](OC(C)=O)C(C)(C)[C@H](CC(=O)OC)[C@@]1(C)C2=O` [CIPATRIJUGIN B]: the EC50 in the assay with A549 and with K562 was greater than 5 µg/mL in each case.
